# Results gathered from unrelated publications.
# Fibroblast growth factor 14: Fibroblast growth factor 14 (Homo sapiens, UniProt Q92915)
# HTR1A: 5-hydroxytryptamine receptor 1A (HTR1A, Homo sapiens, UniProt P08908)
SMILES,target,test,setting,quantity,result
CCN1/C(=C/C(C)=O)Sc2ccc(F)cc21,"Nociceptin receptor (OPRL1, Homo sapiens, UniProt P41146)","ligand displacement, radioligand",10 µM,inhibition,0.04%
N#Cc1ccc(NC(=O)Nc2ccccc2)cc1,"Serine/threonine-protein kinase RIO2 (RIOK2, Homo sapiens, UniProt Q9BVS4)","cell-free assay, competition with immobilised ligand",25 µM,remaining binding,68%
Cc1cc(O)c(-c2ccc([C@@H](C)CN(C)C)cc2)c2c1[nH]c(=O)c1sccc12,"Serine/threonine-protein kinase TAO2 (TAOK2, Homo sapiens, UniProt Q9UL54)","enzyme activity, inhibitor",0.1 µM,inhibition,-4.37%
CC(=O)ON=C1C=CC(=C(C#N)c2ccccc2)C=C1,"Casein kinase I isoform epsilon (CSNK1E, Homo sapiens, UniProt P49674)","enzyme activity, inhibitor, ADP detection",2 µM,activity vs control,77%
Cc1cccc(NC(=O)Cn2cc(CO)c3ccccc32)c1,Fibroblast growth factor 14,"binding, SPR",,koff,0.013 s⁻¹
COc1ccc2oc(-c3ccc4nc(N)oc4c3)c/c(=N\c3ccccc3NC(=O)CCN)c2c1,"Phosphatidylinositol 4-phosphate 3-kinase C2 domain-containing subunit alpha (PIK3C2A, Homo sapiens, UniProt O00443)",binding,1 µM,remaining binding,101%
CCCCC(=O)Nc1ccc(-c2ccc3ncn(CCC)c(=O)c3c2)cn1,"Mitogen-activated protein kinase kinase kinase 13 (MAP3K13, Homo sapiens, UniProt O43283)","binding, competition with immobilised ligand",0.5 µM,remaining binding,94%
CN(C)CCOC(=O)COc1ccc(Cl)cc1,HTR1A,"ligand displacement, radioligand","1 µM, cell membranes",inhibition,-5.33%
NC/C(=C\F)COc1cccc(Cn2c(=S)[nH]c(=O)c3[nH]cnc32)c1,"Glucocorticoid receptor (NR3C1, Homo sapiens, UniProt P04150)","ligand displacement, radioligand",10 µM,inhibition,< 50%
Cc1nc(CSc2nc(-c3ccc(C(C)(C)C)cc3)n[nH]2)cs1,Fibroblast growth factor 14,thermal stability,25 µM,ΔTm,0.3 °C
C1=C/COCc2cc(ccc2OCCN2CCCC2)Nc2nccc(n2)-c2cccc(c2)COC/1,"Eukaryotic translation initiation factor 2-alpha kinase 1 (EIF2AK1, Homo sapiens, UniProt Q9BQI3)",binding,0.1 µM,remaining binding,87%
Cc1cc(F)cc2c(CCC(=O)N[C@@H]3C(=O)NC[C@H]3O)c(-c3ccc(F)cc3)[nH]c12,HTR1A,cell-free assay,10 µM,inhibition,-8%
CC(=O)Nc1ccc(S(=O)(=O)N2CCN(CC(O)COc3ccc4ccccc4c3)CC2)cc1 (stereo not shown),Fibroblast growth factor 14,"binding, SPR",,kon,4290 M⁻¹ s⁻¹
